Test results as given in ChEMBL document CHEMBL1909566, “Diverse metabolic profiles of a Streptomyces strain isolated from a hyper-arid environment” (2011).
≈ marks a conversion by molar mass, not a printed value.

How the values were obtained:
Type in all cases: functional
[1] = test system: Staphylococcus aureus; experiment: Antibacterial activity against Staphylococcus aureus ATCC 25293 after 18 hrs by […]; conditions: ATCC 25923, 18 h, in the assay text read “ATCC 25923” for “ATCC 25293”
In short: (§1)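 Compounds were first screened by agar diffusion, with filter-paper disks of ampicillin (10 μg), oxolinic acid (2 μg) or oxytetracycline (30 μg) as positive controls. For MICs, strains were grown in Müller-Hinton broth to early stationary phase and diluted to OD600 = 0.005. Compound dilutions were added in DMSO (final 10%). Growth was read at OD620 after 18 h at 37 C, in duplicate with two independent cultures.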

[2] = test system: Listeria monocytogenes; experiment: Antibacterial activity against Listeria monocytogenes ATCC 19115 after 18 hrs by […]; conditions: ATCC 19115, 18 h; in short: as §1
[3] = test system: Escherichia coli; experiment: Antibacterial activity against Escherichia coli ATCC 25922 after 18 hrs by […]; conditions: ATCC 25922, 18 h; in short: as §1
[4] = test system: Bacillus subtilis; experiment: Antibacterial activity against Bacillus subtilis NCTC 2116 after 18 hrs by […]; conditions: NCTC 2116, 18 h; in short: as §1
[5] = test system: Vibrio parahaemolyticus; experiment: Antibacterial activity against Vibrio parahaemolyticus NCTC 10441 after 18 hrs by […]; conditions: NCTC 10441, 18 h; in short: as §1

MIC [1] [µg/mL] | MIC [2] [µg/mL] | MIC [3] [µg/mL] | MIC [4] [µg/mL] | SMILES | MIC [5] [µg/mL]
0.4 (≈ 0.908 µM) | 6.3 (≈ 14.3 µM) | > 20 | 3.1 (≈ 7.04 µM) | CC/C=C/[C@H]1C/C=C/C=C\[C@H](O)C[C@@H](O)[C@@H](C)/C=C/C[C@@H](C)/C=C/C=C(C)/C=C/C(=O)O1 [CHAXALACTIN A] | 12.5 (≈ 28.4 µM)
0.2 (≈ 0.438 µM) | 5 (≈ 10.9 µM) | > 20 | 5 (≈ 10.9 µM) | CC/C=C/[C@H]1C/C=C/C=C\[C@H](O)[C@@H](O)[C@@H](O)[C@@H](C)/C=C/C[C@@H](C)/C=C/C=C(C)/C=C/C(=O)O1 [CHAXALACTIN B] | 20 (≈ 43.8 µM)
0.8 (≈ 1.7 µM) | 6.3 (≈ 13.4 µM) | > 20 | 6.3 (≈ 13.4 µM) | CC/C=C/[C@H]1C/C=C/C=C\[C@H](OC)[C@@H](O)[C@@H](O)[C@@H](C)/C=C/C[C@@H](C)/C=C/C=C(C)/C=C/C(=O)O1 [CHAXALACTIN C] | 12.5 (≈ 26.6 µM)
